# Experimental data taken from paper PMC3983359 (Journal of Medicinal Chemistry, 2014).
# Structures can show the parent of a compound that is named as a salt. Peptide text beside a SMILES is read from it. * marks the point of attachment. βNA = c1ccc2cc(N*)ccc2c1
# Legend:
# B. subtilis 168 = assay: Membrane damage assessment; format: cell-based, Bacillus subtilis; details: 15 min incubation, up to 10-fold MIC, Syto9/propidium iodide
# Procedure, shortened: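 B. subtilis membrane integrity assessed by fluorescence microscopy with Syto9, which stains all cells, and propidium iodide, which enters only compromised cells. […] Stained cells were counted.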
# B. subtilis = assay: MIC determination, broth dilution, B. subtilis; format: cell-based, Bacillus subtilis; details: Bacillus subtilis
# Procedure, shortened: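 Bacterial MIC followed NCCLS M07 broth microdilution. Test compound in DMSO (1 μL) added to 50 μL cation-adjusted Mueller Hinton II broth, then ~1 × 10^3 cfu from overnight liquid culture. Incubated at 30–37 °C for 16–20 h. MIC taken as the first well without visible growth. For imaging, 0.7% w/v resazurin (10 μL) added, then 4 h at 37 °C.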
# Sfp-PPTase = target: T1, Sfp-PPTase (Bacillus subtilis, UniProt P39135); assay: Rescue-by-dilution reversibility experiment; format: biochemical; details: 100-fold dilution from conditions producing 90% inhibition
# T1 sequence (P39135 1-224): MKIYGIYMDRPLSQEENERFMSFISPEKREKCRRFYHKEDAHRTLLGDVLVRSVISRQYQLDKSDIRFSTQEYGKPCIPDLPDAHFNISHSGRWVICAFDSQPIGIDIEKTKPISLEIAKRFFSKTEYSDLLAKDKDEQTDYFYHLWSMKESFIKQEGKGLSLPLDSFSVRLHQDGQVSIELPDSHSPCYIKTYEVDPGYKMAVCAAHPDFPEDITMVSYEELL
# B. subtilis Sfp-PPTase = target: T2, B. subtilis Sfp-PPTase (Bacillus subtilis, UniProt P39135); assay: Sfp-PPTase qHTS assay; format: biochemical; details: for IC50 ± SD: triplicate; for Sfp-PPTase inhibitory activity in words: SAR discussion
# T2 sequence (P39135 1-224): T1 sequence (P39135 1-224)
# B. subtilis (HM489) = assay: B. subtilis HM489 antibacterial assay; format: cell-based, Bacillus subtilis; details: cellular ATP content, Bac-Titer Glo
# HepG2 cells = assay: HepG2 cytotoxicity counterscreen; format: cell-based, human; details: cellular ATP content, CellTiter-Glo, 48 hr
# human PPTase = target: T3, human PPTase (Homo sapiens, UniProt Q9NRN7); assay: Gel-based PPTase assay with the human enzyme; format: biochemical; details: concentrations up to 125 μM
# T3 sequence (Q9NRN7 1-309): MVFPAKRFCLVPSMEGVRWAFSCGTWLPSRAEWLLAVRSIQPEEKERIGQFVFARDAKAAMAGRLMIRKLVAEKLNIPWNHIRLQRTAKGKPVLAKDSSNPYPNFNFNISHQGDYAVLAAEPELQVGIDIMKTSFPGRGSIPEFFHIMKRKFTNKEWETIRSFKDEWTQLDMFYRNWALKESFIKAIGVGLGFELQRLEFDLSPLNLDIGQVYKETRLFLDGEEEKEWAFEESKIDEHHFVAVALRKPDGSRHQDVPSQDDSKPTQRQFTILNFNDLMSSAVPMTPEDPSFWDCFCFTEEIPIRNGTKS
# E. coli BW25113 = assay: Checkerboard synergy experiment with PAβN; format: cell-based, Escherichia coli; details: top concentrations tested
# Procedure, shortened: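 Checkerboard broth dilution in E. coli BW25113 combining test compound with PAβN over concentration grids. Resazurin added (10 μL, 0.7% w/v) and incubated a further 4 h at 37 °C; purple wells scored as no metabolically active bacteria. At each test-compound concentration, the lowest PAβN concentration halting growth was recorded. FIC index was estimated as combined potency relative to the single components.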
# [1] = system: S. aureus BK2395 (PFGE USA500); assay: Mouse model of S. aureus septicemia; format: in vivo; details: 55 30 mpk, vancomycin 50 mpk; 4, 24, 48 hours post infection
smiles,measurement,setting,value
"CCCCCCCCCCCCCCCC[N+](C)(C)C [CTAB, cetyltrimethylammonium bromide]",bacterial cell membrane integrity,B. subtilis 168,rapid compromise of bacterial cell integrity
same,MIC,B. subtilis,~2 µg/mL
O=C(N[C@H](CO)[C@H](O)c1ccc([N+](=O)[O-])cc1)C(Cl)Cl [Chloramphenicol],bacterial cell membrane integrity,B. subtilis 168,continued cellular viability
same,MIC,B. subtilis,~2 µg/mL
"Cc1ccnc(NC(=S)N2CCN(c3cccc(C(F)(F)F)c3)CC2)c1 [Compound 1, N-(4-Methylpyridin-2-yl)-4-(3-(trifluoromethyl)phenyl)piperazine-1-carbothioamide Trifluoroacetate]",reversibility of inhibition of Sfp,Sfp-PPTase,completely reversible inhibition
FC(F)(F)c1cccc(N2CCN(C(=S)Nc3cc(C(F)(F)F)ccn3)CC2)c1 [Compound 4],IC50 ± SD,"B. subtilis Sfp-PPTase; Table 1, HTS assay",inactive
Cc1cccc(NC(=S)N2CCN(c3cccc(C(F)(F)F)c3)CC2)c1 [Compound 5],IC50 ± SD,"B. subtilis Sfp-PPTase; Table 1, HTS assay",inactive
FC(F)(F)c1cccc(N2CCN(C(=S)Nc3ccncc3)CC2)c1 [Compound 6],IC50 ± SD,"B. subtilis Sfp-PPTase; Table 1, HTS assay",inactive
"Cc1ccnc(NC(=O)N2CCN(c3cccc(C(F)(F)F)c3)CC2)c1 [Compound 12, N-(4-Methylpyridin-2-yl)-4-(3-(trifluoromethyl)phenyl)piperazine-1-carboxamide Trifluoroacetate]",B. subtilis (HM489) IC50,B. subtilis (HM489),inactive
same,IC50 ± SD,"B. subtilis Sfp-PPTase; Table 1, HTS assay",inactive
same,Sfp-PPTase IC50,"B. subtilis Sfp-PPTase; Table 4, HTS assay",inactive
Cc1ccnc(NC(=N)N2CCN(c3cccc(C(F)(F)F)c3)CC2)c1 [Compound 13],IC50 ± SD,"B. subtilis Sfp-PPTase; Table 1, HTS assay",inactive
Cc1cc(C)nc(N/C(=N/C#N)N2CCN(c3cccc(C(F)(F)F)c3)CC2)c1 [Compound 14],Sfp-PPTase inhibitory activity in words,B. subtilis Sfp-PPTase,complete loss of activity
same,IC50 ± SD,"B. subtilis Sfp-PPTase; Table 1, HTS assay",inactive
Cc1cc(C)nc(NC(=C(C#N)C#N)N2CCN(c3cccc(C(F)(F)F)c3)CC2)c1 [Compound 15],Sfp-PPTase inhibitory activity in words,B. subtilis Sfp-PPTase,complete loss of activity
same,IC50 ± SD,"B. subtilis Sfp-PPTase; Table 1, HTS assay",inactive
Cc1cc(C)nc(Nc2nnc(N3CCN(c4cccc(C(F)(F)F)c4)CC3)s2)c1 [Compound 16],IC50 ± SD,"B. subtilis Sfp-PPTase; Table 1, HTS assay",inactive
Cc1ccnc(N(C)C(=S)N2CCN(c3cccc(C(F)(F)F)c3)CC2)c1 [Compound 19],IC50 ± SD,"B. subtilis Sfp-PPTase; Table 1, HTS assay",inactive
Cc1ccnc(NC(=S)NC2CCN(c3cccc(C(F)(F)F)c3)CC2)c1 [Compound 20],IC50 ± SD,"B. subtilis Sfp-PPTase; Table 1, HTS assay",inactive
"Cc1ccnc(NC(=S)N2CCN(c3ccccc3C(F)(F)F)CC2)c1 [Compound 22, N-(4-Methylpyridin-2-yl)-4-(2-(trifluoromethyl)phenyl)piperazine-1-carbothioamide Trifluoroacetate]","cytotoxicity (HepG2), IC50",HepG2 cells,inactive
"Cc1cc(C)nc(NC(=S)N2CCN(c3ccc(Cl)cc3C(F)(F)F)CC2)c1 [Compound 41, 4-(4-Chloro-2-(trifluoromethyl)phenyl)-N-(4,6-dimethylpyridin-2-yl)piperazine-1-carbothioamide Trifluoroacetate]","cytotoxicity (HepG2), IC50",HepG2 cells,inactive
Cc1ccnc(NC(=S)NCCN(C)c2cccc(C(F)(F)F)c2)c1 [Compound 57],Sfp-PPTase inhibitory activity in words,B. subtilis Sfp-PPTase,lost all activity
same,IC50 ± SD,"B. subtilis Sfp-PPTase; Table 3, HTS assay",inactive
Cc1ccnc(NC(=S)NCCNc2cccc(C(F)(F)F)c2)c1 [Compound 58],Sfp-PPTase inhibitory activity in words,B. subtilis Sfp-PPTase,lost all activity
same,IC50 ± SD,"B. subtilis Sfp-PPTase; Table 3, HTS assay",inactive
Cc1ccnc(NC(=S)NC2CN(c3cccc(C(F)(F)F)c3)C2)c1 [Compound 59],Sfp-PPTase inhibitory activity in words,B. subtilis Sfp-PPTase,all activity is lost
same,IC50 ± SD,"B. subtilis Sfp-PPTase; Table 3, HTS assay",inactive
"Cc1ccnc(NC(=S)N2CCC(Nc3cccc(C(F)(F)F)c3)CC2)c1 [Compound 63, N-(4-Methylpyridin-2-yl)-4-((3-(trifluoromethyl)phenyl)amino)piperidine-1-carbothioamide Trifluoroacetate]","cytotoxicity (HepG2), IC50",HepG2 cells,inactive
"Nc1ncnc2c1ncn2[C@@H]1O[C@H](COP(=O)(O)O)[C@@H](OP(=O)(O)O)[C@H]1O [PAP, 3′-phosphoadenosine 5′-monophosphate, reference compound]",inhibition of the human PPTase,human PPTase,observed inhibition
same,reversibility of inhibition of Sfp,Sfp-PPTase,reversible
"NC(N)=NCCC[C@H](NC(=O)[C@@H](N)Cc1ccccc1)C(=O)Nc1ccc2ccccc2c1 [PAβN, phenylarginine-β-naphthamide, reference compound] (H-Phe-Arg-βNA)",antibacterial activity of the single compound against BW25113,E. coli BW25113,neither compound alone was found to possess antibacterial activity
"C/N=c1\nc(-c2ccccc2)n(-c2ccccc2)s1 [SCH-202676, reference compound]",inhibition of the human PPTase,human PPTase,observed inhibition
same,reversibility of inhibition of Sfp,Sfp-PPTase,irreversible inhibitor
"CN[C@H](CC(C)C)C(=O)N[C@H]1C(=O)N[C@@H](CC(N)=O)C(=O)N[C@H]2C(=O)N[C@H]3C(=O)N[C@H](C(=O)N[C@H](C(=O)O)c4cc(O)cc(O)c4-c4cc3ccc4O)[C@H](O)c3ccc(c(Cl)c3)Oc3cc2cc(c3O[C@@H]2O[C@H](CO)[C@@H](O)[C@H](O)[C@H]2O[C@H]2C[C@](C)(N)[C@H](O)[C@H](C)O2)Oc2ccc(cc2Cl)[C@H]1O [vancomycin, reference compound]",survival in mouse sepsis model,[1],completely protected animals from morbidity
